According to ChEMBL document CHEMBL1155099, “Natural products in parallel synthesis: triazole libraries of nonactic acid” (2008):
Activity calls are given as the source filed them.

Key:
Type in all cases: functional, organism-based
Bacillus anthracis = assay: Antibacterial activity against Bacillus anthracis at 1mM by almar blue dye reduction assay
Bacillus cereus = assay: Antibacterial activity against Bacillus cereus at 1 mM by almar blue dye reduction assay
Method in brief: (§1)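 Single-point primary screen at 1 mM using Alamar Blue dye reduction as the growth read-out.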

Bacillus subtilis = assay: Antibacterial activity against Bacillus subtilis at 1 mM by almar blue dye reduction assay; method in brief: as §1
Staphylococcus aureus = assay: Antibacterial activity against Staphylococcus aureus at 1 mM by almar blue dye reduction assay; method in brief: as §1
Escherichia coli = assay: Antibacterial activity against Escherichia coli at 1 mM by almar blue dye reduction assay; method in brief: as §1
Pseudomonas aeruginosa = assay: Antibacterial activity against Pseudomonas aeruginosa at 1 mM by almar blue dye reduction assay; method in brief: as §1
Candida albicans = assay: Antifungal activity against Candida albicans at 1 mM by almar blue dye reduction assay; method in brief: as §1
Cryptococcus neoformans = assay: Antifungal activity against Cryptococcus neoformans at 1 mM by almar blue dye reduction assay; method in brief: as §1
Saccharomyces cerevisiae = assay: Antifungal activity against Saccharomyces cerevisiae at 1 mM by almar blue dye reduction assay; method in brief: as §1

Measured: Activity

CCN(CC)C(=O)[C@H](C)[C@H]1CC[C@@H](C[C@@H](C)n2cc(C#CCCCC#N)nn2)O1
inactive: all assays above

C[C@H](C[C@@H]1CC[C@H]([C@@H](C)C(=O)N2CCCC2)O1)n1cc(C#CC2=CCCCC2)nn1
inactive: all assays above

COc1ccc(OCC#Cc2cn([C@H](C)C[C@@H]3CC[C@H]([C@@H](C)C(=O)N4CCCC4)O3)nn2)cc1
inactive: all assays above

C[C@H](C[C@@H]1CC[C@H]([C@@H](C)C(=O)N(C)Cc2ccccc2)O1)n1cc(C#CCc2ccccc2)nn1
inactive: all assays above

C[C@H](CC1CCC([C@@H](C)C(=O)N2CCCC2)O1)n1cc(C#CCNC(=O)OCc2ccccc2)nn1 (single isomer, unassigned)
inactive: all assays above

COc1ccc(C#Cc2cn([C@H](C)C[C@@H]3CC[C@H]([C@@H](C)C(=O)N4CCN(CC5CCCO5)CC4)O3)nn2)cc1 (some centres not stated)
inactive: all assays above

CCCCN(CC#Cc1cn([C@H](C)C[C@@H]2CC[C@H]([C@@H](C)C(=O)NC(C)C)O2)nn1)CCCC
inactive: all assays above

CCCCCC#Cc1cn([C@H](C)C[C@@H]2CC[C@H]([C@@H](C)C(=O)N(CC)CC)O2)nn1
inactive: all assays above

C[C@H](C[C@@H]1CC[C@H]([C@@H](C)C(=O)N(C)Cc2ccccc2)O1)n1cc(C#Cc2ccc(Oc3ccccc3)cc2)nn1
inactive: all assays above

CCC(=O)OCC#Cc1cn([C@H](C)CC2CCC([C@@H](C)C(=O)NC(C)C)O2)nn1 (single isomer, unassigned)
inactive: all assays above

C[C@H](C[C@H]1CC[C@H]([C@@H](C)C(=O)N2CCCC2)O1)n1cc(C#CCN(C)C)nn1
inactive: all assays above

CC(C)NC(=O)[C@H](C)[C@H]1CC[C@@H](C[C@@H](C)n2cc(C#Cc3ccccn3)nn2)O1
inactive: all assays above

C[C@H](C[C@@H]1CC[C@H]([C@@H](C)C(=O)N2CCCC2)O1)n1cc(C#Cc2ccc(Oc3ccccc3)cc2)nn1
inactive: all assays above

CC(C)NC(=O)[C@H](C)C1CCC(C[C@@H](C)n2cc(C#CCNC(=O)OCc3ccccc3)nn2)O1 (single isomer, unassigned)
inactive: all assays above

CCN(CC)C(=O)[C@H](C)[C@H]1CC[C@@H](C[C@@H](C)n2cc(C#CCOc3ccc(Br)cc3)nn2)O1
inactive: all assays above

Cc1cccc(NC(=O)NCC#Cc2cn([C@H](C)CC3CCC([C@@H](C)C(=O)NC(C)C)O3)nn2)c1 (single isomer, unassigned)
inactive: all assays above

C[C@H](C[C@@H]1CC[C@H]([C@@H](C)C(=O)N(C)Cc2ccccc2)O1)n1cc(C#CCOc2ccc(C(F)(F)F)cc2)nn1
inactive: all assays above

CCN(CC)C(=O)[C@H](C)[C@H]1CC[C@@H](C[C@@H](C)n2cc(C#Cc3ccccc3[N+](=O)[O-])nn2)O1
inactive: all assays above

CC(C)NC(=O)[C@H](C)[C@H]1CC[C@@H](C[C@@H](C)n2cc(C#CCc3ccccc3)nn2)O1
inactive: all assays above

CCN(CC)C(=O)[C@H](C)[C@H]1CC[C@@H](C[C@@H](C)n2cc(C#CC3=CCCCC3)nn2)O1
inactive: all assays above

C[C@H](C[C@@H]1CC[C@H]([C@@H](C)C(=O)N(C)Cc2ccccc2)O1)n1cc(C#Cc2cccc3ccccc23)nn1
inactive: all assays above

CCN(CC)C(=O)[C@H](C)[C@H]1CC[C@@H](C[C@@H](C)n2cc(C#CCOC)nn2)O1
inactive: all assays above

CC(C)NC(=O)[C@H](C)[C@H]1CC[C@@H](C[C@@H](C)n2cc(C#CCOc3ccccc3)nn2)O1
inactive: all assays above
